The source of these data is ChEMBL document CHEMBL1144993, “Imidazoline binding sites (IBS) profile modulation: key role of the bridge in determining I1-IBS or I2-IBS selectivity within a series of 2-phenoxymethylimidazoline analogues” (J Med Chem, 2003).

The nature of experiment [1]: Displacement of [125I]p-iodoclonidine from imidazoline receptor I-1 in rat pheochromocytoma cells. (In general: In a radioligand displacement assay an active substance lowers the binding of a labelled ligand.)
The target in experiment [2] is T1, Adrenergic receptor alpha-2 (Rattus norvegicus, UniProt P22086+P19328+P22909).
T1 sequence (P22086 whole entry): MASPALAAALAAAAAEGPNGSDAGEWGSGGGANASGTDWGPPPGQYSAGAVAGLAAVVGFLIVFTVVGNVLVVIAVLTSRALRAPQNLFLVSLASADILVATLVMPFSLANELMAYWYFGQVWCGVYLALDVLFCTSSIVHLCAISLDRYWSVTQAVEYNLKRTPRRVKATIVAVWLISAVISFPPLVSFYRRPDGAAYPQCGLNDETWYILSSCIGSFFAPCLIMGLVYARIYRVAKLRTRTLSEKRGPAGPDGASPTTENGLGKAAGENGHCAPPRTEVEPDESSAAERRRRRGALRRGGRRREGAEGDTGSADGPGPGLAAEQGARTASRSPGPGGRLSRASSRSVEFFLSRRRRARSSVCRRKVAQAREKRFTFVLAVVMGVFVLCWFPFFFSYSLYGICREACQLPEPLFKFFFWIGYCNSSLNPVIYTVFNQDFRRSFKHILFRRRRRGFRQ
T1 sequence (P19328 whole entry): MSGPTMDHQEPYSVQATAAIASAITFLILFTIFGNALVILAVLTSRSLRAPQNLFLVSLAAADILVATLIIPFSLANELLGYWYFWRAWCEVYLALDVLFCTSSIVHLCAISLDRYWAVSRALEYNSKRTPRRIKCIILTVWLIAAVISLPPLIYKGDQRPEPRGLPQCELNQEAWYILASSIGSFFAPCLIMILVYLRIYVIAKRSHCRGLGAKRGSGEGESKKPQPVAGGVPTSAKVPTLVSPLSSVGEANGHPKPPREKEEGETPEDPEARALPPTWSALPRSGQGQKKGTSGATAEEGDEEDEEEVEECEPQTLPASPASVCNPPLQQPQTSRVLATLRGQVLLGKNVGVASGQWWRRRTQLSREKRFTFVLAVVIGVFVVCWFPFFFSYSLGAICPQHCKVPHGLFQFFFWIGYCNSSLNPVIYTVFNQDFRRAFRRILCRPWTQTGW
T1 sequence (P22909 whole entry): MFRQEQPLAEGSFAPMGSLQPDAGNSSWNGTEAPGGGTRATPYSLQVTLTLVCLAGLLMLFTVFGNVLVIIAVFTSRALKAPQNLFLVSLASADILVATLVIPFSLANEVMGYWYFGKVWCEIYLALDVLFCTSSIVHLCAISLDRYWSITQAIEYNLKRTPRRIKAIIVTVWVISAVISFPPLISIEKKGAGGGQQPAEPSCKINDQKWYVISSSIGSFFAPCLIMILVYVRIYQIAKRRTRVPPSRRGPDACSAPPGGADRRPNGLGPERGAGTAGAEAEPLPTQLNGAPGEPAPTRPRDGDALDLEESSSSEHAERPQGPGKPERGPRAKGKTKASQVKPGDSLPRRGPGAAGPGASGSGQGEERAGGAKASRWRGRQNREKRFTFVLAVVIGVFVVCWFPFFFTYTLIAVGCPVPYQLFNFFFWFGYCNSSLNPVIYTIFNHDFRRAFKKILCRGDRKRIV
Kind of experiment: Displacement of [3H]clonidine from rat cortex membrane Alpha-2 adrenergic receptors. In short, it runs like this: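 Rat cerebral cortex membranes (200 μg protein) incubated with 5 nM [3H]-clonidine and 10–12 competitor concentrations in 50 mM Tris-HCl pH 7.4, 45 min at 25 °C. Nonspecific binding with 10 μM phentolamine. GF/B filtration, scintillation counting, triplicate points.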

The target of experiment [3] is Imidazoline I2 binding site (Oryctolagus cuniculus). Nature of the experiment: Displacement of [3H]idazoxan from imidazoline receptor I-2 of rabbit kidney membranes.
Experiment [4] is described as follows: Relative binding to imidazoline I2 and alpha-2 adrenergic receptors ([…]).
Experiment [5] can be described thus: Relative binding to imidazoline I2 and imidazoline I1 binding sites ([…]).
A short description of experiment [6]: Relative binding to imidazoline I1 and alpha-2 adrenergic receptors ([…]).
Experiment [7] is described as follows: Relative binding to imidazoline I1 and imidazoline I2 binding sites ([…]).
Experiment [8] has as its system Oryctolagus cuniculus. Nature of the experiment: Heart rate during 15 minute pretreatment with intracisternal compound administration. The format is functional. In short, it runs like this: (§1)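 Male normotensive Zika rabbits (2.5–3.5 kg), pentobarbitone 40 mg/kg iv anesthesia, 38 °C, tracheotomized, pancuronium 1 mg/kg iv, ventilated. Test drug given intracisternally as 0.2 mL after equal CSF removal, total 300 μg/kg; vehicle group 100 μL saline ic. Clonidine 10 μg/kg iv 15 min later. MAP = diastolic + 1/3 pulse pressure; HR from pressure signal. Mean ± SEM, n = 4–5; repeated-measures ANOVA.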

In experiment [9] the test system is Oryctolagus cuniculus. Nature of the experiment: Heart rate following 15 minute pretreatment with intracisternal compound administration and 10 ug/kg iv clonidine. It counts as functional. In a few lines: as §1
In experiment [10] the test system is Oryctolagus cuniculus. Nature of the experiment: Mean arterial pressure following 15 minute pretreatment with intracisternal compound administration and 10 ug/kg iv clonidine. The format is functional, Artery. In short, it runs like this: as §1
Experiment [11] concerns Oryctolagus cuniculus. Nature of the experiment: Mean arterial pressure during 15 minute pretreatment with intracisternal compound administration. It counts as functional, Artery. In a few lines: as §1

Turning to `c1ccc(C2CC2C2=NCCN2)cc1` (stereo not given), the “Log Ki” value in [1] was -7.76.
As for `C[C@@H](CC1=NCCN1)c1ccccc1`, the “Log Ki” value was -5.8 in [2] and -7 in experiment [3].
With `CC(Oc1ccccc1)C1=NCCN1` (stereo not given), the Ratio in experiment [4] was determined as 0.04; in experiment [5], 0.11; in experiment [6], 0.32; in experiment [7] it was 8.71.
The like results for `C(=C\c1ccccc1)/C1=NCCN1` were, in that order, 7410, 10, 741 and 0.1.
For the molecule `c1ccc(CCC2=NCCN2)cc1` [PHENYZOLINE], the “Log Ki” value is -5.7 in experiment [2] and -8.6 in experiment [3]. In addition, the Ratio in experiment [4] was found to be 794; in [5], 1480; in [6] it was 0.54; in [7] it was 0.0007.
Consider `C[C@H](Cc1ccccc1)C1=NCCN1`, for which the “Log Ki” value in experiment [2] is -5.4.
Consider `c1ccc([C@H]2C[C@@H]2C2=NCCN2)cc1`, for which the “Log Ki” value in experiment [1] is -7.93.
On to `CC(CC1=NCCN1)c1ccccc1` (stereo not given), for which the “Log Ki” value in [2] is -5.93; in experiment [3] it was -6.91.
The like results for `C[C@H](CC1=NCCN1)c1ccccc1` were, in that order, -5.9 and -5.6.
As for `c1ccc([C@@H]2C[C@H]2C2=NCCN2)cc1`, the “Log Ki” value in [1] is on record as -6.46.
Consider `CC(Cc1ccccc1)C1=NCCN1` (stereo not given), for which the “Log Ki” value in [2] was -5.45. Also, the values for the Heart rate in the experiment with Oryctolagus cuniculus [8] and in the experiment on Oryctolagus cuniculus [9] were 363 beats min-1 and 355 beats min-1, respectively. In addition, the values for the MAP in the experiment with Oryctolagus cuniculus [10] and in the experiment on Oryctolagus cuniculus [11] were 91 mmHg and 99 mmHg, respectively.
Regarding `C[C@@H](Cc1ccccc1)C1=NCCN1`, the “Log Ki” value in experiment [2] is -5.3.
